Assay results published in PMC9066701 (RSC Advances, 2019).
Like-named read-outs stand apart in the source and are kept apart here.

Tests used:
[1] = tested on: HepG-2 cells; assay: Mitochondrial membrane potential by JC-1 staining; type: cell-based, human; conditions: HepG-2, 30 μM, 48 hours, negative control 5.42
[2] = tested on: BGC803 human gastric cancer cell line; assay: MTT cytotoxicity assay, BGC803; type: cell-based; conditions: read-out: IC50 BGC803
Procedure, shortened: (§1)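 Adherent cells kept in DMEM with 10% FBS at 37 °C, 5% CO2, seeded at 5 × 10^3 cells per well and left overnight. Test compound in DMF diluted in medium (DMF final < 0.4%) for 48 h at 37 °C. MTT (5 mg mL−1) added for 4 h, formazan dissolved in DMSO, A570 read. IC50 from % inhibition versus log concentration; cisplatin run as reference.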

[3] = tested on: HepG-2 human hepatocellular carcinoma cell line; assay: MTT cytotoxicity assay, HepG-2; type: cell-based; conditions: read-out: IC50 HepG-2
Procedure, shortened: as §1

[4] = tested on: MCF-7 human breast carcinoma cell line; assay: MTT cytotoxicity assay, MCF-7; type: cell-based; conditions: read-out: IC50 MCF-7
Procedure, shortened: as §1

[5] = tested on: NCI-H460 large cell lung cancer cell line; assay: MTT cytotoxicity assay, NCI-H460; type: cell-based; conditions: read-out: IC50 NCI-H460
Procedure, shortened: as §1

[6] = tested on: SGC7901 gastric cancer cell line; assay: MTT cytotoxicity assay, SGC7901; type: cell-based; conditions: read-out: IC50 SGC7901, 48 h drug exposure
Procedure, shortened: as §1

[7] = tested on: SGC7901/CDDP cisplatin-resistant gastric cancer cell line; assay: MTT cytotoxicity assay, SGC7901/CDDP; type: cell-based; conditions: read-out: IC50 SGC7901/CDDP, 48 h drug exposure
Procedure, shortened: as §1

[8] = tested on: HUVEC human umbilical vein endothelial cell line; assay: MTT cytotoxicity assay, HUVEC; type: cell-based; conditions: read-out: IC50 HUVEC, 48 h drug exposure, normal cells
Procedure, shortened: as §1

[9] = tested on: HepG-2 cells; assay: Annexin V-FITC/PI apoptosis assay by flow cytometry; type: cell-based, human; conditions: HepG-2, 50 μM, 24 hours
[10] = reported for kiteplatin; same experimental conditions; cited from earlier work
[11] = PBS, 37 °C, pH 7.0; cited from earlier work

| Compound | Red-green fluorescence ratio (FL2/FL1) [1] | IC50 ([2]; MTT assay, 48 h drug exposure) [µM] | IC50 ([3]; MTT assay, 48 h drug exposure) [µM] | IC50 ([4]; MTT assay, 48 h drug exposure) [µM] | IC50 ([5]; MTT assay, 48 h drug exposure) [µM] | also measured |
| --- | --- | --- | --- | --- | --- | --- |
| N#CC(C#N)=NNc1cccc(Cl)c1 [CCCP, carbonylcyanide-m-chlorophenylhydrazone] | 0.04 | – | – | – | – | – |
| N.N.O=C([O-])C1(C(=O)[O-])CCC1.[Pt+2] [Carboplatin, carboplatin] | 2.56 | 77.1 ± 5.35 | 42.3 ± 2.55 | 179 ± 10.6 | 52.9 ± 4.98 | – |
| N.N.[Cl][Pt][Cl] [Cisplatin, cisplatin] | 0.54 | 21.6 ± 1.35 | 27.8 ± 2.56 | 29.2 ± 1.38 | 14.8 ± 1.35 | IC50 [6]: 9.96 ± 0.87 µM; IC50 [7]: 35.6 ± 2.55 µM; IC50 [8]: 36.9 ± 2.23 µM; apoptotic rate (early + late) [9]: 28.79% |
| O=C(O)C(Cl)Cl [DCA, Dichloroacetate] | 4.17 | – | – | – | – | IC50 ([2]; Homo sapiens, BGC803, 48 h): > 100 µM; IC50 ([3]; Homo sapiens, HepG2, 48 h): > 100 µM; IC50 ([4]; Homo sapiens, MCF7, 48 h): > 100 µM; IC50 ([5]; Homo sapiens, NCI-H460, 48 h): > 100 µM |
| O=C1[O][Pt]2([NH][C@@H]3CCCC[C@H]3[NH]2)[O]C1=O [Oxaliplatin, oxaliplatin] | 0.94 | 29.1 ± 1.65 | 26.5 ± 2.55 | 41.3 ± 3.43 | 13.4 ± 1.13 | IC50 [6]: 13.5 ± 1.55 µM; IC50 [7]: 99.4 ± 5.23 µM; IC50 [8]: 51 ± 4.42 µM; apoptotic rate (early + late) [9]: 21.74% |
| NC1CCC(N)CC1.[Cl][Pt+2][Cl] (stereo not shown) [kiteplatin] | – | – | – | – | – | half-life [10]: 1 h |
| ct-[Pt(NH3)2(TFA)2(CBCDA)] [ct-[Pt(NH3)2(TFA)2(CBCDA)] (5)] | – | – | – | – | – | t1/2 [11]: 2.37 h |
